Calls of active or inactive are those of the source.
Experiments:
Mu-type opioid receptor [1] = target: T1, Mu-type opioid receptor (Homo sapiens, UniProt P35372); experiment: Displacement of [3H]DAMGO from MOR in HEK293 cells; type: cell-based
[2] = target: Kappa-type opioid receptor (Rattus norvegicus, UniProt P34975); experiment: Displacement of [3H]U69593 from rat KOR expressed in CHO cells; type: cell-based
[3] = target: Delta-type opioid receptor (Homo sapiens, UniProt P41143); experiment: Displacement of [3H]DPDPE from human DOR expressed in CHO cells; type: cell-based
Chain of Delta-type opioid receptor (P41143 whole entry): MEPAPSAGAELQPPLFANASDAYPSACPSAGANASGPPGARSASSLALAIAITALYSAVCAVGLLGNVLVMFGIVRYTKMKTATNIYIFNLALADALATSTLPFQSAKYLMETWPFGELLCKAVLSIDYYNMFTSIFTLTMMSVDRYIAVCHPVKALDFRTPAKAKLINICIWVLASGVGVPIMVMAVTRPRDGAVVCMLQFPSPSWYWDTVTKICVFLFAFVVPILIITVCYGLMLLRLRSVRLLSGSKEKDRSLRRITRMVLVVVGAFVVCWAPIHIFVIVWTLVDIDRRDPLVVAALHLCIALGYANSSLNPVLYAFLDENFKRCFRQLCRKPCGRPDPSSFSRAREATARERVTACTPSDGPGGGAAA

[4] = Selectivity ratio of Ki for displacement of [3H]U69593 from rat KOR expressed in CHO cells to Ki for displacement of [3H]DAMGO from MOR in HEK293 cells; type: cell-based
Homo sapiens [5] = species: Homo sapiens; experiment: Selectivity ratio of Ki for displacement of [3H]DPDPE from human DOR expressed in CHO cells to Ki for displacement of [3H]DAMGO from MOR in HEK293 cells; type: cell-based
[6] = target: Mu-type opioid receptor (Cavia porcellus) (UniProt P97266); experiment: Agonist activity at MOR in Dunkin-Hartley guinea pig ileum assessed as inhibition of electrically-evoked contractions; type: tissue-based
Chain of Mu-type opioid receptor (Cavia porcellus) (P97266 whole entry): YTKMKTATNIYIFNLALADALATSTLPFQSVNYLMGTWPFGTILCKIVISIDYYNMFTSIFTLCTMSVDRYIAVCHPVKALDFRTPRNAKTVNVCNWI
Procedure, shortened: (§1)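 Guinea-pig ileum strips held under a 2 g load and equilibrated for 60 min. Contractions were evoked by transmural single pulses (0.1 Hz, 0.3 ms, 200 mA), followed by a further 60–90 min equilibration with repeated Krebs changes. Compound was added cumulatively, at least 5 min per step. Inhibition was expressed as percentage change from baseline, with EC50 from non-linear curve fitting (n = 6–8).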

Mu-type opioid receptor [7] = target: T1, Mu-type opioid receptor; experiment: Displacement of [3H]Diprenorphine from human MOR expressed in HEK293 cell membranes by liquid scintillation counting
[8] = target: Kappa-type opioid receptor (Homo sapiens, UniProt P41145); experiment: Displacement of [3H]Diprenorphine from human KOR expressed in HEK293 cell membranes by liquid scintillation counting
Chain of Kappa-type opioid receptor (Homo sapiens, UniProt P41145) (P41145 whole entry): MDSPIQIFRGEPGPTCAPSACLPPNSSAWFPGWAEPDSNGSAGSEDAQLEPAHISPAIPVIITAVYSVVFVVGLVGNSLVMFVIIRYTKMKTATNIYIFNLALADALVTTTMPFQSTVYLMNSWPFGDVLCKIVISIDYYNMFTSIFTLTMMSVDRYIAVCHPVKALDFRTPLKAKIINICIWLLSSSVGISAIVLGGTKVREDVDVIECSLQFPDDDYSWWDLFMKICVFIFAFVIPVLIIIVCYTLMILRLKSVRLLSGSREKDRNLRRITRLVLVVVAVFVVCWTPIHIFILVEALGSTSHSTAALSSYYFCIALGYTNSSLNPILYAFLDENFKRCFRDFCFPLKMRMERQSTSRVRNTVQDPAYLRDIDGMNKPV

Homo sapiens [9] = species: Homo sapiens; experiment: Selectivity ratio of Ki for displacement of [3H]Diprenorphine from human KOR expressed in HEK293 cell membranes to Ki for displacement of [3H]Diprenorphine from human MOR expressed in HEK293 cell membranes
Mus musculus [10] = experiment: Antinociceptive activity in CB1 mouse assessed as increase in tail flick latency at 5 mg/kg, ip up to 90 mins; type: functional, organism-based
Mus musculus [11] = experiment: Antinociceptive activity in CB1 mouse assessed as increase in tail flick latency at 5 mg/kg, ip after 60 mins; type: functional, organism-based
[12] = target: Mu-type opioid receptor (Cavia porcellus) (UniProt P97266); experiment: Agonist activity at MOR in Dunkin-Hartley guinea pig ileum assessed as inhibition of electrically-evoked contractions in presence of opioid receptor antagonist naloxone; type: tissue-based
Procedure, shortened: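 Cumulative concentration–response curves were run on electrically stimulated guinea-pig ileum strips (2 g load; 0.1 Hz, 0.3 ms, 200 mA) with a single naloxone concentration of 10^-6 M. […]. Contractions were scored as percentage change from baseline.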

[13] = target: Mu-type opioid receptor (Cavia porcellus) (UniProt P97266); experiment: Agonist activity at MOR in Dunkin-Hartley guinea pig ileum assessed as inhibition of electrically-evoked contractions in presence of mu-opioid receptor antagonist naloxonazine; type: tissue-based
Procedure, shortened: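 Electrically stimulated guinea-pig ileum strips (2 g load; single pulses 0.1 Hz, 0.3 ms, 200 mA) were tested with naloxonazine present at 10^-6 M. Agonist was added cumulatively, at least 5 min apart, after 60–90 min equilibration in Krebs. Response was taken as percentage inhibition from baseline, with EC50 by non-linear fitting (n = 6–8).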

[14] = target: Mu-type opioid receptor (Cavia porcellus) (UniProt P97266); experiment: Agonist activity at MOR in Dunkin-Hartley guinea pig ileum assessed as inhibition of electrically-evoked contractions in presence of kappa-opioid receptor antagonist norBNI; type: tissue-based; procedure, shortened: as §1
[15] = target: Mu-type opioid receptor (Cavia porcellus) (UniProt P97266); experiment: Agonist activity at MOR in Dunkin-Hartley guinea pig ileum assessed as inhibition of electrically-evoked contractions in presence of mu-opioid receptor agonist DAMGO; type: tissue-based; procedure, shortened: as §1
Mus musculus [16] = experiment: Antinociceptive activity in ip dosed CB1 mouse assessed as increase in tail flick latency after 30 mins; type: functional, organism-based
Mus musculus [17] = experiment: Antinociceptive activity in CB1 mouse assessed as increase in tail flick latency at 5 mg/kg, ip administered 45 mins post naloxone challenge measured up to 90 mins in presence of naloxone; type: functional, organism-based
Procedure, shortened: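 Naloxone was given at 3 mg/kg ip, 45 min before 5 mg/kg ip test compound, in male Swiss CB1 mice (25–30 g). Infrared tail-flick latency (lower third of tail, 10 s cutoff, baseline mean of three readings) was measured at 30, 60 and 90 min post-injection (n = 8).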

Chain of Kappa-type opioid receptor (Rattus norvegicus, UniProt P34975) (P34975 whole entry): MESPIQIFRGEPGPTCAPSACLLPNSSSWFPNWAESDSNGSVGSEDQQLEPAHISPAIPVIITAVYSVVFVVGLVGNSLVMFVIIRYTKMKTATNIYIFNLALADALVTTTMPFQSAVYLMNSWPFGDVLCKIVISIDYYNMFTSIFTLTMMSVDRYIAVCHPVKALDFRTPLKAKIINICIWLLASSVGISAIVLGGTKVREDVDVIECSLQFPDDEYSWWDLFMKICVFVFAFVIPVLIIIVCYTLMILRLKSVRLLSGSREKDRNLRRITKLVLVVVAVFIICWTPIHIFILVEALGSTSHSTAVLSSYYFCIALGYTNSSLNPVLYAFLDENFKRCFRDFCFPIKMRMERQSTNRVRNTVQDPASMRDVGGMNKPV
T1 sequence (P35372 whole entry): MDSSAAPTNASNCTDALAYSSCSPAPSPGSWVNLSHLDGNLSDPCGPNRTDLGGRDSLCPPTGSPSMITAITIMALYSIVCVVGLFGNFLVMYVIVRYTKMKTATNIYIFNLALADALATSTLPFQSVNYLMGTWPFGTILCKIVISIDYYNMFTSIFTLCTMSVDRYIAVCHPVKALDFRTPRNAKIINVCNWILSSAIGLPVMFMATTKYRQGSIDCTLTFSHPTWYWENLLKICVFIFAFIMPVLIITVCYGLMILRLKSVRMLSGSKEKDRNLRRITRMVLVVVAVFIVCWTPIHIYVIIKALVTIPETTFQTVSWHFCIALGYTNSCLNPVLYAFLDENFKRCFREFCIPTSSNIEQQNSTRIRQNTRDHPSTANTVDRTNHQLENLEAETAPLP

SMILES	Ki (Mu-type opioid receptor [1])	Ki [2]	Ki [3]	Ratio Ki [4]	Ratio Ki (Homo sapiens [5])	further results
C[C@H]1[C@H]2Cc3ccc(O)cc3[C@]1(C)CCN2CCC(=O)N1CCc2ccccc2[C@@H]1c1ccccc1	380 nM	900 nM	2900 nM	12.5	35	–
C[C@H]1[C@H]2Cc3ccc(O)cc3[C@]1(C)CCN2CCC(=O)Nc1ccccc1	–	110 nM	–	132	33.8	–
C[C@H]1[C@H]2Cc3ccc(O)cc3[C@]1(C)CCN2CCC(=O)N(C)C(c1ccccc1)c1ccccc1	160 nM	370 nM	1400 nM	2.31	8.75	pD2 [6]: 5.7
C[C@H]1[C@H]2Cc3ccc(O)cc3[C@]1(C)CCN2CCC(=O)N1CCc2ccccc2C1c1ccccc1 (mixture of isomers)	96 nM	–	–	–	–	–
COc1ccsc1CNCC[C@@]1(c2ccccn2)CCC2(CCCC2)OC1	–	–	–	–	–	Ki (Mu-type opioid receptor [7]): 6 nM; Ki [8]: < 10000 nM; Ratio Ki (Homo sapiens [9]): 1670
CN1CC[C@]23c4c5ccc(O)c4O[C@H]2[C@@H](O)C=C[C@H]3[C@H]1C5	–	–	–	–	–	Activity (Mus musculus [10]): Active; Activity (Mus musculus [11]): Active
C[C@H]1[C@H]2Cc3ccc(O)cc3[C@]1(C)CCN2CCC(=O)NCC(c1ccccc1)c1ccccc1	0.5 nM	190 nM	440 nM	380	880	Activity [6]: Dose-dependent effect; pD2 [6]: 6.8; pD2 [12]: 6.4; pD2 [13]: 6.5; pD2 [14]: 6.9; pD2 [15]: 7; Activity (Mus musculus [16]): Dose-dependent effect; Activity (Mus musculus [10]): Active; Activity (Mus musculus [17]): inactive
C[C@H]1[C@H]2Cc3ccc(O)cc3[C@]1(C)CCN2CCC(=O)NC(c1ccccc1)c1ccccc1	84 nM	680 nM	2900 nM	8.09	34.5	pD2 [12]: 4.1
C[C@H]1[C@H]2Cc3ccc(O)cc3[C@]1(C)CCN2CCC(=O)N1CCc2ccccc2[C@H]1c1ccccc1	470 nM	1900 nM	7900 nM	4.04	16.8	–
